MC4R barr agon: human MC4R agonism via beta-arrestin; P32245; actives 0.98% (n = 360,000); activation, % at 8.9 µM; U2OS MC4R beta-arrestin complementation, luminescence; percent of melanotan II response, DMSO zero;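 active = activation above a per-plate cutoff, the mean activation of sample wells on that plate plus 3 SD, cut at about 8% in these data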
Target sequence (P32245 whole entry, looked up): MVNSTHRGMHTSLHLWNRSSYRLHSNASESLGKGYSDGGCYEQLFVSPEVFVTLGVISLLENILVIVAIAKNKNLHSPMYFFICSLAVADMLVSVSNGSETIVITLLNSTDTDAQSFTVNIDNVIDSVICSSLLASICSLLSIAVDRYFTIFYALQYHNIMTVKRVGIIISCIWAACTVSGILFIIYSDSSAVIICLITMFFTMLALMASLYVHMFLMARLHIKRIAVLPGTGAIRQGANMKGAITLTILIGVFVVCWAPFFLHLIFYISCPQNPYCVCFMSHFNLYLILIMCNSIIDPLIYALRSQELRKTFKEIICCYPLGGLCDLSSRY
TLR9-MyD88 block: inhibitors of human TLR9-MyD88 binding | Q9NR96+Q99836 | CHO BLA complementation TLR9-MyD88, CCF4 FRET ratio | inhibition, % at 4.98 µM | actives 0.21% (n = 340,000) | AID 504734;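 active = inhibition above the mean over all tested compounds plus 3 SD, cut at about 21% in these data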
NOD2 RIPK2 PPI: NOD2-RIPK2 protein interaction inhibition; CHO BLA complementation NOD2-RIPK2, CCF4 ratio; inhibition, % at 4.98 µM; actives 0.38% (n = 360,000); in the data active = inhibition above about 21%
NTR1 agonist: activates human neurotensin receptor 1; actives 0.17% (n = 330,000); NTR1-U2OS beta-arrestin-GFP spot imaging, agonist mode; activation, % at 20 µM; P30989;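 active = activation at or above 40% of the spot to cytoplasm intensity ratio, with at least 20 cells analyzed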
MC4R antagonist: human MC4R antagonism in cAMP assay. P32245. MC4R-expressing cells, MTII-stimulated cAMP, LANCE TR-FRET. inhibition, % at 6.5 µM. actives 0.48% (n = 360,000). AID 540295;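 active = inhibition above its plate's cutoff, the mean of tested wells on that plate plus 3 SD, cut at about 29% in these data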
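Material: human MC4R-expressing U2OS cells. Probe or stimulus: Melanotan II challenge. Dosing: 6.5 µM single dose. Times: 30-min compound, 1-h challenge, 1-h detection, room temperature. Technique: TR-FRET with Eu-cAMP and labeled anti-cAMP, 671 nm. Replication: singlicate.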
TLR4-MyD88 BLA: inhibitors of human TLR4-MyD88 binding; actives 0.18% (n = 200,000); O00206+Q99836; HeLa CL3-4 TLR4/MyD88 BLA complementation, FRET ratio; inhibition, % at 8.4 µM; AID 861; in the data active = inhibition above about 25%
NTR1 ag confirm: confirmation of agonists of human NTR1; shares compounds with NTR1 agonist; NTR1-U2OS beta-arrestin-GFP translocation imaging; activation, % at 20 µM; actives 38% (n = 480); AID 504550;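 active = mean activation at 20 µM of at least 40%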
TLR9-MyD88 conf: TLR9-MyD88 interaction inhibition, confirmation; shares compounds with TLR9-MyD88 block; CHO TLR9/MyD88 BLA complementation, CCF4 FRET ratio; inhibition, % at 4.98 µM; actives 51% (n = 680); AID 540250;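 active = mean inhibition across three repeats above about 21% taken from the earlier screen, limit read from the data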;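 also: blue over green emission ratio reports constitutive TLR9 MyD88 association via BLA complementation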
BLA counter-1: counter-screen for TLR9-MyD88 inhibitors: non-selective beta-lactamase inhibitors. actives 7% (n = 680). CHO-BLA cells, CCF4 FRET ratio, BLA reporter. shares compounds with TLR9-MyD88 block. inhibition, % at 4.98 µM;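 active = mean inhibition above a 50% cutoff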;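 also: counterscreen of TLR9-MyD88 hits on CMV-driven BLA in CHO-K1 cells; higher means less blue over green ratio so more BLA blockade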
TLR9 CHO cytotox: counter-screen for TLR9-MyD88 inhibitors: cytotoxicity in CHO cells. shares compounds with TLR9-MyD88 block. luminescence. inhibition, % at 4.98 µM. actives 39% (n = 680); in the data active = inhibition above about 11%
U2OS cAMP counter: counter-screen for MC4R antagonists: nonselective cAMP signaling inhibitors | shares compounds with MC4R antagonist | parental U2OS, forskolin cAMP, LANCE TR-FRET | inhibition, % at 6.5 µM | actives 26% (n = 1,600) | AID 602193;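 active = mean inhibition over triplicates above the low-control well mean plus 3 SD, set per campaign, cut at about 13% in these data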;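 also: signal is single emission at 671 nm which falls as cellular cAMP rises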
MC4R cAMP antag: human MC4R cAMP antagonism confirmation; shares compounds with MC4R antagonist; MC4R-expressing cells, MTII-stimulated cAMP, TR-FRET; inhibition, % at 6.5 µM; actives 27% (n = 1,600); AID 602195; in the data active = inhibition above about 29%
NOD2 RIPK2 conf: NOD2-RIPK2 interaction inhibition confirmed | shares compounds with NOD2 RIPK2 PPI | CHO cells, NOD2-RIPK2 BLA complementation, CCF4 FRET | inhibition, % at 4.98 µM | actives 70% (n = 1,200);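 active = mean inhibition across replicates above a set limit taken from the earlier primary screen, cut at about 21% in these data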
BLA counter-2: NOD2-RIPK2 counterscreen BLA reporter activity. shares compounds with NOD2 RIPK2 PPI. CHO BLA reporter, CCF4 FRET ratio. inhibition, % at 4.98 µM. actives 57% (n = 1,200). AID 624371;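 active = mean inhibition above the low-control mean inhibition plus three low-control SD, cut at about 11% in these data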
Large screens that a line does not name were inactive (follow-up assays come after a bar, where shown). Compounds with a hit are over-represented: about 1.9% of the library has one in this group of screens.

C[CH2][Hg][S]c1ccccc1C(=O)O	TLR9-MyD88 block 52.0, NOD2 RIPK2 PPI active, NTR1 agonist 96.8, MC4R antagonist 95.2 (no result: TLR4-MyD88 BLA) | NTR1 ag confirm 95.3 | TLR9-MyD88 conf 47.7 | BLA counter-1 inactive | TLR9 CHO cytotox 97.4 | U2OS cAMP counter 40.0 | MC4R cAMP antag 91.4 | NOD2 RIPK2 conf active | BLA counter-2 inactive
CN1C(=O)/C(=C/c2cccn2-c2ccc3ccccc3c2)C(=O)NC1=S	NTR1 agonist 46.0 | NTR1 ag confirm 65.5
c1cc2c(cc1NC1=NCCO1)CCCC2	none (no result: NTR1 agonist, TLR4-MyD88 BLA)
CC[C@@H]1c2ccccc2[C@@H]2CC[C@H]1N2c1ccccc1	none (no result: MC4R barr agon, TLR9-MyD88 block, NTR1 agonist, MC4R antagonist, TLR4-MyD88 BLA)
Cc1cc(C)cc(N2C(=O)NC(=O)/C(=C\c3cccn3-c3ccccc3)C2=O)c1	TLR9-MyD88 block 22.2, NTR1 agonist 76.3 | NTR1 ag confirm 67.3 | TLR9-MyD88 conf inactive | BLA counter-1 inactive | TLR9 CHO cytotox inactive
COc1cc(C=C2C(=O)NC(=O)NC2=O)ccc1OCc1ccc([N+](=O)[O-])cc1	none (no result: NTR1 agonist)
CC(C)C(O)(C(=O)OCC1=CCN2CCC(O)C12)C(C)O (stereo unspecified)	none (no result: TLR9-MyD88 block, NTR1 agonist, TLR4-MyD88 BLA)
O=C(CCN1CC1)OCCOC(=O)CCN1CC1	none (no result: NTR1 agonist, TLR4-MyD88 BLA)
COc1cc(/C=C(/C)[N+](=O)[O-])ccc1OCc1ccccc1Cl	TLR9-MyD88 block 34.0, NOD2 RIPK2 PPI 81.0, MC4R antagonist 32.1 | TLR9-MyD88 conf 33.8 | BLA counter-1 inactive | TLR9 CHO cytotox 98.9
CCC1(C)OC(c2ccccc2)=C/C(=C/C=C2C(=O)NC(=O)NC2=O)O1 (stereo unspecified)	TLR9-MyD88 block 33.2 (no result: NTR1 agonist) | TLR9-MyD88 conf 24.8 | BLA counter-1 inactive | TLR9 CHO cytotox inactive
Cc1cc(/C=C2/C(=O)NC(=O)N(Cc3ccco3)C2=O)c(C)n1-c1ccccc1	NTR1 agonist 85.8 | NTR1 ag confirm inactive
CCOC(=O)C(O)(c1ccc(NC(=S)NC(=O)c2ccc(Cl)cc2Cl)c(C)c1)C(F)(F)F (stereo unspecified)	NTR1 agonist 44.6 | NTR1 ag confirm inactive
CC(C)c1ccc(N2C(=O)NC(=O)/C(=C\C=C\c3ccco3)C2=O)cc1	NTR1 agonist 41.7 (no result: MC4R barr agon, TLR9-MyD88 block, NOD2 RIPK2 PPI, MC4R antagonist) | NTR1 ag confirm 52.5
COC(=O)C1=C(c2cccc(Cl)c2)C[C@@H]2CC[C@H]1N2C(=O)NCC1CC1	none (no result: TLR4-MyD88 BLA)
O=C1NC(=O)N(Cc2ccccc2)C(=O)/C1=C/C=C/c1ccco1	none (no result: TLR4-MyD88 BLA)
Oc1ccc(-[n+]2c(-c3ccccc3)cc(-c3ccccc3)cc2-c2ccccc2)cc1	NTR1 agonist 80.8 (no result: TLR4-MyD88 BLA) | NTR1 ag confirm 83.5
CN(C)P1(=O)N(C)CCN1C	none (no result: MC4R barr agon, TLR9-MyD88 block, NTR1 agonist, MC4R antagonist, TLR4-MyD88 BLA)
